Test results taken from publication PMC7860060 (ACS Omega, 2021).
“Also recorded” adds a separate entry of the source. Where no end group is shown, it is not given here.

Legend:
[1] = Water solubility of peptides; assay type: physicochemical; settings: peptide excluded from synthesis for ITC; 'would be' marginally soluble
cHSA = cHSA (Homo sapiens, UniProt P02768); assay: ITC titration of peptide into cHSA of different levels of carbamylation; assay type: binding
native Fgn (fibrinogen) = assay: ITC titration of peptide into native Fgn; assay type: binding, bovine; settings: peptide 0.21 mM into Fgn 4 μM, 0.1 M sodium phosphate pH 7.4, 25 °C
How it was run: (§1)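 Bovine plasma fibrinogen was used either native or carbamylated by stirring 0.008 mM protein with 0.1 M sodium cyanate in 0.1 M phosphate pH 7.4 at room temperature for 2 days. Cell held 4 μM protein; peptide titrant was 0.21 mM; both were in 0.1 M sodium phosphate pH 7.4. 50 injections 200 s apart, 150 rpm, 25 °C. Dilution heat subtracted, independent-model fit, repeated at least twice.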

[2] = target: carbamylated HSA (cHSA-2) (Homo sapiens, UniProt P02768); assay: ITC titration of peptide into cHSA-2; assay type: binding
[3] = target: anti-Hcit (anti-carbamylation (homocitrulline) polyclonal antibody); assay: ITC titration of peptide into anti-Hcit; assay type: binding, rabbits; settings: peptide into solution containing only anti-Hcit, 25 °C, 0.01 M PBS pH 7.4 containing 50% glycerol and 0.02% NaN3 (control test)
[4] = target: carbamylated HSA (cHSA-1) (Homo sapiens, UniProt P02768); assay: ITC titration of peptide into cHSA-1; assay type: binding; settings: pH 7.4
[5] = target: carbamylated HSA (cHSA-3) (Homo sapiens, UniProt P02768); assay: ITC titration of peptide into cHSA-3; assay type: binding; settings: pH 7.4
[6] = target: T1, carbamylated fibrinogen (cFgn) (Bos taurus, UniProt P02672+P02676+P12799, DEL436-444); assay: ITC titration of peptide into cFgn; assay type: binding, bovine
T1 sequence (P02672 20-615): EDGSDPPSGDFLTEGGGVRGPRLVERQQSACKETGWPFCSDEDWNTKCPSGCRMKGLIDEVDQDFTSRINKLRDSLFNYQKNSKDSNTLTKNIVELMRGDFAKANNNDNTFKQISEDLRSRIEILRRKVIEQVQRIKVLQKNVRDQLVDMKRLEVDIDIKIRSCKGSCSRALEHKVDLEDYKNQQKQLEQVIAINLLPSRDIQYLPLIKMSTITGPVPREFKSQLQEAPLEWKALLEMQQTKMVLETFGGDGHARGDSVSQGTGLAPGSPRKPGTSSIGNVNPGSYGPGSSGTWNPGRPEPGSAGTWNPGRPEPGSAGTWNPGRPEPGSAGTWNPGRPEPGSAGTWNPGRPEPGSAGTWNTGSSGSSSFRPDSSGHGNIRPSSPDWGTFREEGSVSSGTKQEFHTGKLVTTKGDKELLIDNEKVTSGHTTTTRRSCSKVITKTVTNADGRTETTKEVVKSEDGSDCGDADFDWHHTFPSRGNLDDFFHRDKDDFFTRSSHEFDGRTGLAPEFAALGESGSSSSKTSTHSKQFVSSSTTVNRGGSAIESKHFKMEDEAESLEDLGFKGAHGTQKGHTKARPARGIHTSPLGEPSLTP
T1 sequence (P02676 1-468): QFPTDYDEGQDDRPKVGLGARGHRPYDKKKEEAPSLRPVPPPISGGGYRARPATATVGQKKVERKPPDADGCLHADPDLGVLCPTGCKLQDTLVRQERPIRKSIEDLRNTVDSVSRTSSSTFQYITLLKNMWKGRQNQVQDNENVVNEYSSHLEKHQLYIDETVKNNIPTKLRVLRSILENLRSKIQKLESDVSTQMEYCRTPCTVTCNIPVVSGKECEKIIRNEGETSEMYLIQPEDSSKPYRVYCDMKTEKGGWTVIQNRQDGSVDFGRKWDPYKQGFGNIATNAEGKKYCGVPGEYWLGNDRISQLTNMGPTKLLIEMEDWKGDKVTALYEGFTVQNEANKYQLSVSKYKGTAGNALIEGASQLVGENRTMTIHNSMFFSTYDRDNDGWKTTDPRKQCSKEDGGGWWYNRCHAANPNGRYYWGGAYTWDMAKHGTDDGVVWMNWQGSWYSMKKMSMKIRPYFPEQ
T1 sequence (P12799 25-435 limits assumed): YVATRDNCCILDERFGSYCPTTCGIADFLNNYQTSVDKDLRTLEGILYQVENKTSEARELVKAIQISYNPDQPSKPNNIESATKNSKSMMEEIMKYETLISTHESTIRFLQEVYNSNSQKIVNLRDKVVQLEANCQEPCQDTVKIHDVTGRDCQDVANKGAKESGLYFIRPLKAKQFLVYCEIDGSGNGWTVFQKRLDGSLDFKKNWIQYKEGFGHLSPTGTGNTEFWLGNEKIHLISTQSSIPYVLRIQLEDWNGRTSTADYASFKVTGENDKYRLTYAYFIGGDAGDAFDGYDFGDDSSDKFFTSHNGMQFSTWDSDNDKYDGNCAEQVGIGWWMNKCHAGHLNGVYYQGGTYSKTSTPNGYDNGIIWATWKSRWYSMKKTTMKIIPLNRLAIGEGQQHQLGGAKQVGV
How it was run: as §1

native HSA = native HSA (Homo sapiens, UniProt P02768); assay: ITC titration of peptide into native HSA; assay type: binding; settings: 0.1 M sodium phosphate pH 7.4, 25 °C
[7] = target: Carbamylated human serum albumin, Hcit% 2.7 (cHSA-2) (human) (UniProt P02768); assay: ITC
[8] = target: Albumin from human serum (native HSA) (human, UniProt P02768 25-609); assay: ITC
[9] = target: Anti-carbamylation (homocitrulline) polyclonal antibody (anti-Hcit) (rabbit); assay: ITC

cHSA, sequence (P02768 25-609): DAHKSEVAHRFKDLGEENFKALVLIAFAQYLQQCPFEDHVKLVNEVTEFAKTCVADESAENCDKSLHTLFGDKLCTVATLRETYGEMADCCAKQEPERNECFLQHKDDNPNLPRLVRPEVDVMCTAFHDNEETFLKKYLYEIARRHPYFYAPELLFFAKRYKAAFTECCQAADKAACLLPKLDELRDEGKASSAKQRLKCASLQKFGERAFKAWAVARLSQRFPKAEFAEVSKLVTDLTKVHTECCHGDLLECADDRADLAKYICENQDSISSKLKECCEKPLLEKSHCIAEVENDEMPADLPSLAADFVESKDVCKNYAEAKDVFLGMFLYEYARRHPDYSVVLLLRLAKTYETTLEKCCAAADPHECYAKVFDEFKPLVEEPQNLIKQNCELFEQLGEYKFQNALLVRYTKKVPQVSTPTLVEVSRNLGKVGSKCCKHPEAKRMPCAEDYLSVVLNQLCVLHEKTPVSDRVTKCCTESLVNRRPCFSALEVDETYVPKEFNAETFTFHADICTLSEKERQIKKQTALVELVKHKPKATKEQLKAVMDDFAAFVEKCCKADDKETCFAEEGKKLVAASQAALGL
Albumin from human serum (native HSA), sequence (P02768 25-609): as above
native HSA, sequence (P02768 25-609): as above

TPTIAIAQYNKW [cH2-p5]
aqueous solubility (expected) [1]: marginally soluble

GSAARTISPSLL [cH2-p1]
Kd (cHSA): ~100 µM | binding thermodynamics (sign of heat), HSA/cHSA (cHSA; ITC titration peaks, HSA/cHSA, pH 7.4, 25 °C): exothermic | influence of extent of carbamylation on binding affinity (cHSA; ITC, cHSA-1, cHSA-2, cHSA-3): difference in surface charge did not seem to affect the binding affinity; also recorded: not found to be influenced by the extent of carbamylation | binding to native Fgn (ITC) (native Fgn (fibrinogen)): not binding to native Fgn at all | Kd to cHSA relative to Kd to native HSA ([2]; ITC, comparison with native HSA): almost 1 order of magnitude lower than its Kd to native HSA | binding affinity for cHSA versus HSA (ITC and ELISA) ([2]; both ITC and ELISA results): consistently higher binding affinity for cHSA than HSA | Kd ([2]; pH 7.4): 97 µM | Kd [3]: 1000 µM | Kd [4]: 120 µM | Kd [5]: 99 µM | Kd [6]: 84 µM | binding thermodynamics (sign of heat), cFgn ([6]; ITC titration peaks, pH 7.4, 25 °C): endothermic | binding to carbamylated versus native fibrinogen (ITC) ([6]; cFgn versus native Fgn): binding specificity to carbamylated fibrinogen (cFgn); also recorded: found to bind cFgn over the native protein | binding to HSA in words (ITC) (native HSA): too weak to produce an obvious titration curve

WPARTSAPFTNS [cH2-p3]
aqueous solubility (expected) [1]: marginally soluble

AHPHSDKLVPPR [cH2-p4 peptide (synthetic)]
Kd [7]: 130 µM

TLGLRPVPVATT [cH2-p6 peptide (synthetic)]
Kd [7]: 200 µM

GSAARTISPSLL [cH2-p1 peptide (synthetic)]
Kd [8]: 1000 µM | Kd [9]: 1000 µM
